From ChEMBL document CHEMBL1121584, “Soft drugs. 3. A new class of anticholinergic agents” (J Med Chem, 1980)

Columns and labels:
Cavia porcellus [1] = species on record: Cavia porcellus; experiment: Antihistamine activity was measured by the guinea pig ileum test; c = NA means no activity found at the doses used.; format: functional
Procedure, shortened: (§1)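 Guinea pig ileum strips, McEwan's solution, Carbogen, 37 °C, 1 g tension. Cumulative histamine concentration-response curves were recorded before and after 15–20 min equilibration with rising antagonist concentrations. pA2 came from dose ratios of mean curves.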

Cavia porcellus [2] = species on record: Cavia porcellus; experiment: Anticholinergic activity was measured by the guinea pig ileum test.; format: functional; conditions: for Kb: Cavia porcellus, Ileum, read-out: pA2 (converted)
Procedure, shortened: (§2)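 Guinea pig whole ileum strips in McEwan's solution, gassed with O2/CO2 95:5, 37 °C organ bath, 1 g tension. Cumulative acetylcholine concentration-response curves were run to constancy, then repeated after 15–20 min equilibration with increasing antagonist concentrations. Mean curves gave dose ratios, from which competitive antagonism and pA2 were derived.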

[3] = Half life period was measured at 7.4 pH from d[acid]/dt.; format: ADME; conditions: pH 7.4
Procedure, shortened: (§3)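 Chemical hydrolysis in 0.5 M potassium phosphate, pH 7.4, 37 °C. Rate was followed by appearance of the acid product or loss of the quaternary salt. Where salt contained amine hydrochloride, initial concentration was taken from final acid after complete hydrolysis. Half-life was estimated from both where resolved.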

[4] = The hydrolytic kinetics expressed as Kobs was measured at 7.4 pH at 37 degree C; format: ADME; conditions: pH 7.4; procedure, shortened: as §3
Cavia porcellus [5] = species on record: Cavia porcellus; experiment: Anticholinergic activity was measured by the guinea pig ileum test; c = NA means no activity found at the doses used.; format: functional; procedure, shortened: as §2
Cavia porcellus [6] = species on record: Cavia porcellus; experiment: Antihistamine activity was measured by the guinea pig ileum test.; format: functional; conditions: for Kb: Cavia porcellus, Ileum, read-out: pA2 (converted); procedure, shortened: as §1
Felis catus [7] = experiment: acetylcholine antagonist effect of compound on cat blood pressure at concentration 5.7*10e-8 mol/kg in 1 min; format: functional
Procedure, shortened: (§4)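 Adult cats under ip α-chloralose (80 mg/kg) plus pentobarbitone (6 mg/kg), bilaterally vagotomized and artificially respired. Carotid blood pressure was recorded. An iv acetylcholine dose giving 70–80% of maximal vasodepressor response was used. After iv test drug, acetylcholine responses were checked at 1 min and then every 2–3 min and expressed as % of control. Doses were given in mol/kg, escalating after recovery.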

Felis catus [8] = species on record: Felis catus; experiment: acetylcholine antagonist effect of compound on cat blood pressure at concentration 5.4*10e-8 in 33 min
Felis catus [9] = species on record: Felis catus; experiment: acetylcholine antagonist effect of compound on cat blood pressure at concentration 5.7*10e-9 in 7 min; format: functional
Procedure, shortened: (§5)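 Adult cats anesthetized ip with α-chloralose (80 mg/kg) plus sodium pentobarbitone (6 mg/kg), bilaterally vagotomized, artificially respired. Carotid arterial pressure recorded. Drugs given iv via brachial vein. Acetylcholine dose giving 70-80% of maximal vasodepressor response used throughout. Test drug injected, acetylcholine response checked 1 min later, then every ~2-3 min. Value is % of control vasodepressor response to acetylcholine.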

Felis catus [10] = species on record: Felis catus; experiment: acetylcholine antagonist effect of compound on cat blood pressure at concentration 5.7*10e-9 in 2 min; format: functional; procedure, shortened: as §5
Felis catus [11] = species on record: Felis catus; experiment: acetylcholine antagonist effect of compound on cat blood pressure at concentration 5.7*10e-8 in 18 min; format: functional; procedure, shortened: as §4
Felis catus [12] = species on record: Felis catus; experiment: acetylcholine antagonist effect of compound on cat blood pressure at concentration 5.7*10e-8 in 9 min; format: functional; procedure, shortened: as §5
[13] = The hydrolytic kinetics expressed as Kobs was measured at 9.4 pH at 36 degree C; format: ADME; conditions: pH 9.4
Procedure, shortened: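 Hydrolysis in 0.1 M sodium carbonate-bicarbonate, pH 9.4, ionic strength 0.5 (NaCl added), 36 °C. Kobsd was followed from the rate of acid formation.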

Felis catus [14] = species on record: Felis catus; experiment: acetylcholine antagonist effect of compound on cat blood pressure at concentration 5.4*10e-8 in 2 min
[15] = Half life period was measured at 37 degree C in dog plasma from d[quant]/dt.; format: ADME, Canis lupus familiaris
Procedure, shortened: (§6)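 Fresh dog blood was centrifuged and the upper layer filtered through 0.8 and 0.2 µm membranes. 2 mL plasma samples with gentisic acid internal standard were incubated. 5 µL aliquots taken at intervals were assayed against acid standard curves in methanol. Rates came from acid appearance or quaternary salt loss.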

Felis catus [16] = species on record: Felis catus; experiment: acetylcholine antagonist effect of compound on cat blood pressure at concentration 5.7*10e-8 in 5 min; format: functional; procedure, shortened: as §5
Cavia porcellus [17] = species on record: Cavia porcellus; experiment: Antihistamine activity was measured by the guinea pig ileum test; c = NA means no activity found at the doses used; format: functional; procedure, shortened: as §1
Felis catus [18] = species on record: Felis catus; experiment: acetylcholine antagonist effect of compound on cat blood pressure at concentration 5.7*10e-9 in 1 min; format: functional; procedure, shortened: as §5
Canis familiaris [19] = species on record: Canis familiaris; experiment: The hydrolytic kinetics expressed as Kobs was measured in dog plasma at 37 degree C; format: ADME, Canis lupus familiaris; procedure, shortened: as §6
Felis catus [20] = species on record: Felis catus; experiment: acetylcholine antagonist effect of compound on cat blood pressure at concentration 5.7*10e-8 in 23 min; format: functional; procedure, shortened: as §4
Felis catus [21] = species on record: Felis catus; experiment: acetylcholine antagonist effect of compound on cat blood pressure at concentration 5.7*10e-9 in 4 min; format: functional; procedure, shortened: as §5
Felis catus [22] = species on record: Felis catus; experiment: acetylcholine antagonist effect of compound on cat blood pressure at concentration 5.4*10e-8 in 28 min
Cavia porcellus [23] = species on record: Cavia porcellus; experiment: Anticholinergic activity was measured by the guinea pig ileum test; c = NA means no activity found at the doses used; format: functional; conditions: read-out: pA2 (converted); procedure, shortened: as §2
Canis familiaris [24] = species on record: Canis familiaris; experiment: The hydrolytic kinetics expressed as Kobs was measured in dog plasma at 36 degree C; format: ADME, Canis lupus familiaris; procedure, shortened: as §6
[25] = Cholinergic potency was expressed in terms of relative activity vs acetylcholine.; format: functional
Felis catus [26] = species on record: Felis catus; experiment: acetylcholine antagonist effect of compound on cat blood pressure at concentration 5.4*10e-8 in 38 min
Felis catus [27] = species on record: Felis catus; experiment: acetylcholine antagonist effect of compound on cat blood pressure at concentration 5.4*10e-8 in 44 min
Felis catus [28] = species on record: Felis catus; experiment: acetylcholine antagonist effect of compound on cat blood pressure at concentration 5.7*10e-8 in 13 min; format: functional; procedure, shortened: as §4
[29] = Cholinergic potency was expressed in terms of relative activity vs acetylcholine; c = NA means no activity found at the doses used.; format: functional
Felis catus [30] = species on record: Felis catus; experiment: acetylcholine antagonist effect of compound on cat blood pressure at concentration 5.7*10e-7 in 12 min; format: functional; procedure, shortened: as §4
Felis catus [31] = species on record: Felis catus; experiment: acetylcholine antagonist effect of compound on cat blood pressure at concentration 5.7*10e-7 in 3 min; format: functional; procedure, shortened: as §4
Felis catus [32] = species on record: Felis catus; experiment: acetylcholine antagonist effect of compound on cat blood pressure at concentration 5.7*10e-8 in 8 min; format: functional; procedure, shortened: as §5
Felis catus [33] = species on record: Felis catus; experiment: acetylcholine antagonist effect of compound on cat blood pressure at concentration 5.7*10e-7 in 24 min; format: functional; procedure, shortened: as §4
Felis catus [34] = species on record: Felis catus; experiment: acetylcholine antagonist effect of compound on cat blood pressure at concentration 5.7*10e-8 in 10 min; format: functional; procedure, shortened: as §4
Felis catus [35] = species on record: Felis catus; experiment: acetylcholine antagonist effect of compound on cat blood pressure at concentration 5.7*10e-8 in 4 min; format: functional; procedure, shortened: as §5
Felis catus [36] = species on record: Felis catus; experiment: acetylcholine antagonist effect of compound on cat blood pressure at concentration 5.7*10e-7 in 18 min; format: functional; procedure, shortened: as §4
Felis catus [37] = species on record: Felis catus; experiment: acetylcholine antagonist effect of compound on cat blood pressure at concentration 5.7*10e-8 in 6 min; format: functional; procedure, shortened: as §5
Felis catus [38] = species on record: Felis catus; experiment: acetylcholine antagonist effect of compound on cat blood pressure at concentration 5.7*10e-7 in 9 min; format: functional; procedure, shortened: as §4
Felis catus [39] = species on record: Felis catus; experiment: acetylcholine antagonist effect of compound on cat blood pressure at concentration 5.7*10e-7 in 15 min; format: functional; procedure, shortened: as §4
Felis catus [40] = species on record: Felis catus; experiment: acetylcholine antagonist effect of compound on cat blood pressure at concentration 5.7*10e-7 in 6 min; format: functional; procedure, shortened: as §4
Felis catus [41] = species on record: Felis catus; experiment: acetylcholine antagonist effect of compound on cat blood pressure at concentration 5.7*10e-7 in 1 min; format: functional; procedure, shortened: as §4
Felis catus [42] = species on record: Felis catus; experiment: acetylcholine antagonist effect of compound on cat blood pressure at concentration 5.7*10e-7 in 21 min; format: functional; procedure, shortened: as §4

CC[N+](CC)(CC)COC(=O)C1(c2ccccc2)CCCC1
pA2 (Cavia porcellus [1]): No activity
Kb (Cavia porcellus [2]): 79.4 nM

C[N+]1(COC(=O)C2(c3ccccc3)CC2)CCCC1.[Cl-]
pA2 (Cavia porcellus [1]): No activity
Kb (Cavia porcellus [2]): 1580 nM
half-life [3]: 17 h
K obs [4]: 0.00068 min⁻¹

CC[N+](CC)(CC)COC(C)=O
pA2 (Cavia porcellus [5]): No activity

CC[N+](CC)(CC)COC(=O)C(c1ccccc1)C1CCCC1 (configuration not stated)
Kb (Cavia porcellus [6]): 50.1 nM
Kb (Cavia porcellus [2]): 3.16 nM

C[N+]1(COC(=O)C(c2ccccc2)C2CCCC2)CCCC1.[Cl-] (configuration not stated)
Response (Felis catus [7]): 0%
Response (Felis catus [8]): 81%
Response (Felis catus [9]): 100%
Response (Felis catus [10]): 0%
Response (Felis catus [11]): 63%
Response (Felis catus [12]): 0%
K obs [13]: 0.139 min⁻¹
Response (Felis catus [14]): 0%
half-life [15]: 6.5 h
Response (Felis catus [16]): 0%
pA2 (Cavia porcellus [17]): No activity
Response (Felis catus [18]): 0%
K obs (Canis familiaris [19]): 0.00168 min⁻¹
half-life [3]: 20 h
Response (Felis catus [20]): 63%
Response (Felis catus [21]): 67%
Response (Felis catus [22]): 69%
Kb (Cavia porcellus [23]): 3.98 nM
K obs (Canis familiaris [24]): 0.00144 min⁻¹
Activity [25]: No activity
Response (Felis catus [26]): 88%
Response (Felis catus [27]): 88%
Response (Felis catus [28]): 31%
K obs [4]: 0.000578 min⁻¹

CC(C(=O)OC[N+]1(C)CCCC1)(c1ccccc1)c1ccccc1.[Cl-]
pA2 (Cavia porcellus [1]): No activity
Kb (Cavia porcellus [2]): 3.98 nM
half-life [3]: 60 h
K obs [4]: 0.000193 min⁻¹

CC1CCC[N+]1(C)COC(=O)C1(c2ccccc2)CC1.[Cl-] (configuration not stated)
Kb (Cavia porcellus [6]): 575 nM
Kb (Cavia porcellus [2]): 251 nM
half-life [3]: 21 h
K obs [4]: 0.00055 min⁻¹

Cn1cc[n+](COC(=O)C23CC4CC(CC(C4)C2)C3)c1
Kb (Cavia porcellus [6]): 5010 nM
Kb (Cavia porcellus [2]): 2000 nM
Activity [29]: No activity

CC(=O)OC1C[N+]2(COC(=O)C(c3ccccc3)C3CCCC3)CCC1CC2.[Cl-] (configuration not stated)
pA2 (Cavia porcellus [6]): 5.7
pA2 (Cavia porcellus [2]): 8.6

CCC(C)C(=O)OC[N+]12CCC(CC1)CC2 (configuration not stated)
pA2 (Cavia porcellus [5]): No activity
Activity [25]: 1

CC1CCC[N+]1(C)COC(=O)C(c1ccccc1)C1CCCC1 (configuration not stated)
Kb (Cavia porcellus [6]): 12.6 nM
Kb (Cavia porcellus [2]): 0.501 nM

CC[N+](CC)(CC)COC(=O)C(c1ccccc1)C1CCCCC1.[Cl-] (configuration not stated)
Kb (Cavia porcellus [6]): 2000 nM
Response (Felis catus [7]): 0%
Response (Felis catus [30]): 43%
Response (Felis catus [31]): 0%
Response (Felis catus [32]): 83%
Response (Felis catus [33]): 100%
Kb (Cavia porcellus [2]): 2.51 nM
Response (Felis catus [14]): 0%
Response (Felis catus [34]): 100%
Response (Felis catus [35]): 50%
Response (Felis catus [36]): 78%
Response (Felis catus [37]): 67%
Response (Felis catus [38]): 0%
Response (Felis catus [39]): 60%
Response (Felis catus [40]): 0%
Response (Felis catus [41]): 0%
Response (Felis catus [42]): 93%
